# Measurements: ChEMBL document CHEMBL1153228, “Synthesis and in vivo evaluation of bicyclic gababutins” (Bioorg Med Chem Lett, 2010)
# The source made the active and inactive calls. The rule behind the calls is not given here.
# Tests used:
# [1] = target: Voltage-dependent calcium channel alpha2delta subunit (Sus scrofa, UniProt O77773); experiment: Displacement of [3H]gabapentin from calcium channel alpha2delta in pig cerebral cortex membrane after 30 mins; type: cell membranes
# [2] = Inhibition of L-type amino acid transporter expressed in CHO cells assessed as inhibition of [3H]leucine uptake; type: cell-based
# [3] = test system: Rattus norvegicus; experiment: Analgesic activity in intrathecally dosed rat chronic constriction injury weight model assessed as inhibition of pain effect; type: functional, organism-based
# Outline: (§1)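 Rat sciatic-nerve chronic constriction model: loose ligatures placed around the sciatic nerve produce hypersensitivity in one hind paw. Weight borne on each hind paw is measured, and the read-out is the difference between the ipsilateral (affected) and contralateral (unaffected) paw.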
# [4] = Bioavailability in rat; type: ADME, organism-based; conditions: in vivo
# [5] = Elimination half life in rat; type: ADME, organism-based; conditions: in vivo
# [6] = Clearance in rat; type: ADME, organism-based; conditions: in vivo
# [7] = test system: Rattus norvegicus; experiment: Analgesic activity in rat chronic constriction injury weight model assessed as inhibition of pain effect at 3 to 10 mg/kg, po; type: functional, organism-based; outline: as §1
# [8] = Lipophilicity, log D at pH 7.4; type: physicochemical; conditions: buffer
# Sequence of Voltage-dependent calcium channel alpha2delta subunit (O77773 whole entry): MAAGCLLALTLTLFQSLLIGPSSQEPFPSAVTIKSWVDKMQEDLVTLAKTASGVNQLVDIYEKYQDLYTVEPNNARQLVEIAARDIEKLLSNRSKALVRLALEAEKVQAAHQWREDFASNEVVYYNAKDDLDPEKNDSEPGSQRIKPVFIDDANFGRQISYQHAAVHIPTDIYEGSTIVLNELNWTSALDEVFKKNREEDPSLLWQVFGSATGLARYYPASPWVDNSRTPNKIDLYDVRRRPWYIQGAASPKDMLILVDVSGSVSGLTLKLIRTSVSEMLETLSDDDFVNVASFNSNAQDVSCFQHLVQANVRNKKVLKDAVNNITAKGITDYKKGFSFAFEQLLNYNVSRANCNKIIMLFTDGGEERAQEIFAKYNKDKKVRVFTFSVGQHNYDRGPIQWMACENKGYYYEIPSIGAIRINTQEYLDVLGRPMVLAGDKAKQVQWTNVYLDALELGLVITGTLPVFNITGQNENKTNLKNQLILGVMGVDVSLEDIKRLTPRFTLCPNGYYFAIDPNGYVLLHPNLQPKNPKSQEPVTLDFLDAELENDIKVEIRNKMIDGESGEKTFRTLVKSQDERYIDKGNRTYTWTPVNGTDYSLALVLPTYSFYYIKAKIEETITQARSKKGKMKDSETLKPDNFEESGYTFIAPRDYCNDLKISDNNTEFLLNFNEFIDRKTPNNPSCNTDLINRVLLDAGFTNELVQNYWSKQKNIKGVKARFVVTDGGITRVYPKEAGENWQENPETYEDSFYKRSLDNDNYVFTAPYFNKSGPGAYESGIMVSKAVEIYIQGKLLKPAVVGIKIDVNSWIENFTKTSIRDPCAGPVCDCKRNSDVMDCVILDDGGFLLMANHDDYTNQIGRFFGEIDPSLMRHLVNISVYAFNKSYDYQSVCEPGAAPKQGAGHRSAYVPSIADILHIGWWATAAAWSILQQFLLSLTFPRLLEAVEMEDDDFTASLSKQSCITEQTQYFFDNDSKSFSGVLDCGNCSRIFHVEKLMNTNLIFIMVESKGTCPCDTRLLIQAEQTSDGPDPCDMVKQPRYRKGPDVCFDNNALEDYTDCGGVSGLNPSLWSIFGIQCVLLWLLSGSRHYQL
SMILES,IC50 [1] [µM],other results
C[C@H]1CC(CN)(CC(=O)O)C[C@@H]1C (relative stereo) [ATAGABALIN],0.022,IC50 [2]: 10 µM
NC[C@@]1(CC(=O)O)C[C@H]2CCC[C@H]2C1,> 10,
NCC1(CC(=O)O)CC2CCCCC2C1 (racemic),> 10,
NC[C@]1(CC(=O)O)C[C@H]2CCC[C@H]2C1,2.6,
NC[C@]1(CC(=O)O)CC2CCCCC21 (mixture of isomers),0.6,
NC[C@@]1(CC(=O)O)C[C@@H]2CCC[C@@H]21,0.019,IC50 [2]: 6930 µM; Activity [3]: Active
NC[C@]1(CC(=O)O)C[C@H]2CC[C@H]2C1,0.038,IC50 [2]: 38 µM; bioavailability [4]: 84%; half-life [5]: 2.4 h; clearance [6]: 4.3 mL/min/kg; Activity [7]: Active; logD [8]: -1
NC[C@]1(CC(=O)O)C[C@H]2CCC[C@H]21,0.046,IC50 [2]: > 10000 µM; bioavailability [4]: 100%; half-life [5]: 2.3 h; clearance [6]: 4.5 mL/min/kg; Activity [7]: Active; logD [8]: -1
NCC1(CC(=O)O)CC2CCC2C1 (racemic),2.9,
NCC1(CC(=O)O)CC2CCCC2C1 (racemic),> 10,
NC[C@@]1(CC(=O)O)CC2CCCCC21 (mixture of isomers),3.09,
NC[C@@]1(CC(=O)O)C[C@H]2CC[C@H]2C1,0.332,
NC[C@]1(CC(=O)O)C[C@H]2CCCC[C@H]2C1,0.72,
NC[C@]1(CC(=O)O)CCC2CCCC21 (mixture of isomers),7.18,
NC[C@@]1(CC(=O)O)C[C@H]2CCCC[C@H]2C1,> 10,
C[C@@H]1C[C@@](CN)(CC(=O)O)C[C@@H]1C,0.107,IC50 [2]: 7 µM
NC[C@@]1(CC(=O)O)CC2CCCC21 (mixture of isomers),2.8,
NC[C@]1(CC(=O)O)CC2CCCC21 (mixture of isomers),0.025,
